ABCB1 inh: human ABCB1 inhibition, ABCG2 as counter-screen | inhibition, % at 6.6 µM | 190,000 compounds, 0.067% hits | CCRF-Adr cells, JC-1 efflux, flow cytometry | P08183; in the data active = inhibition above about 40%;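 note: higher value means more JC-1 retained so stronger ABCB1 efflux block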
RAM inhibit: yeast RAM network inhibition; inhibition, % at 50 µM; 190,000 compounds, 1.8% hits; S. cerevisiae dse1pr::URA3 reporter, 5-FOA growth OD615, 2 d; analog-sensitive cbk1-as2 kinase mutant strain;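 active = inhibition above a set limit, 3 SD over mean compound inhibition, cut at about 8.4% in these data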;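 note: inhibition rescues growth on 5-FOA so higher OD means more RAM inhibition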
ABCG2 block: inhibitors of human ABCG2 transporter, ABCB1 counter-screen; Q9UNQ0; IgMXP3 cells, JC-1 efflux, flow cytometry; inhibition, % at 6.6 µM; 190,000 compounds, 0.1% hits; AID 1325;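 active = inhibition above 80%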
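Read-out basis: Efflux inhibition in percent versus controls | Test system: ABCG2 IgMXP3 and barcoded ABCB1 CCRF-Adr cell mix | Quantity: 3 million cells/mL in well | Schedule: 10 min at 25 °C | Control set: Nicardipine as high control, DMSO as low control | Reagent: JC-1 as fluorescent efflux pump substrate | Signal: Flow cytometry of retained JC-1 fluorescence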
WT yeast gro inh: growth inhibition of WT yeast, mitochondrial fusion screen. inhibition, % at 10 µM. AID 1362. 190,000 compounds, 2.1% hits. mitochondrial fusion phenotypic screen, WT strain; in the data active = inhibition above about 58%; tested in S. cerevisiae
L major viab: Leishmania major promastigote growth inhibition; Leishmania major promastigotes, resazurin fluorescence viability; inhibition, % at 10 µM; 200,000 compounds, 9% hits; AID 1063; in the data active = inhibition above about 50%;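 note: promastigotes grown with compound for 44 hours at 28 °C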
Each line names hits and unclear results; the compound was inactive in the other large screens. Only some compounds are listed: those with a hit (about 12% of all), similar ones and a draw of the others.

Cc1ccccc1Nc1nc(N)nc(CSCC(=O)Nc2cccc(Br)c2)n1	L major viab 81
Cc1sc(NC(=O)c2ccco2)c(C(c2cccnc2)N2CCN(c3ccc(F)cc3)CC2)c1C (stereo not drawn)	RAM inhibit 8.4, L major viab 80.0
OC(COC(c1ccccc1)c1ccccc1)CN1CCN(c2ccccn2)CC1 (stereo not drawn)	none
CCOC(=O)CN1C(=O)S/C(=C/c2cc(C)n(C)c2C)C1=O	none (no result: ABCB1 inh, RAM inhibit, ABCG2 block, WT yeast gro inh)
O=C(Nc1nc2c(cc3c4c(cccc42)CC3)s1)c1ccccc1Cl	none
C/C(N)=C(/C#N)C(=O)CSc1nc2ccccc2c(=O)n1CCCOC(C)C	L major viab 90 (no result: ABCB1 inh)
O=C(NCC1COc2ccccc2O1)c1ccc(Cl)cc1 (stereo not drawn)	none
COc1ccc(C(c2nnnn2C2CCCC2)N2CCc3ccccc3C2)cc1OC (stereo not drawn)	L major viab 60.4
Cc1nonc1OCCNCc1c(C(=O)N(C)C)nc2ccc(Cl)cn12	none
Cc1ccc(S(=O)(=O)N[C@H](C(=O)OCC(=O)N2N=C(c3ccc(Cl)cc3)CC2c2ccco2)C(C)C)cc1 (stereo partly drawn)	none
Cc1ccc(C)c(NC(=O)C2CCCN2C(=O)NC2CCCCC2)c1 (stereo not drawn)	none
Cc1cc(N2CCN(C)CC2)nc2ccc(NC(=O)c3ccccc3F)cc12	none
Cc1ccc(/C=C2/NC(=O)N(Cc3ccccc3)C2=O)s1	L major viab 73
Cc1oc2c(c1C(=O)NCc1cccnc1)C(=O)c1ccccc1C2=O	WT yeast gro inh 88, L major viab 100
CCOC(=O)C1CNc2cc(S(=O)(=O)CC)ccc2O1 (stereo not drawn)	none
N#Cc1nc(Cc2ccccc2)oc1N1CCN(c2cccc(Cl)c2)CC1	RAM inhibit 11
C/C(=N\NC(=O)CCCNc1ccc(C)cc1)c1ccccn1	L major viab 98
CC(=O)c1cccc(NC(=O)/C(=C\c2cccnc2)NC(=O)c2ccco2)c1	none
Cc1ccc(OCc2nnc(SCc3cc(=O)[nH]c4ccccc34)n2-c2ccccc2)cc1	L major viab 73
CCOc1ccc2nc(NC3=NC(C)(C)C=C(C)N3)nc(C)c2c1	L major viab 98
O=C(NCC1CCCN(Cc2ccc3nonc3c2)C1)c1ccc(F)cc1 (stereo not drawn)	L major viab 90
CC(=O)Nc1ccc(N/C=C/C(=O)c2ccc(C)o2)cc1	none
COC(=O)c1ccccc1NC(=S)N(Cc1ccc2c(c1)OCO2)Cc1cc2cccc(C)c2[nH]c1=O	L major viab 67
N#CC1=C(N)N(c2ccccc2)C2=C(C(=O)CCC2)C1c1cccs1 (stereo not drawn)	L major viab 73
CCOc1cc(S(=O)(=O)Nc2ccccc2CC)ccc1Cl	WT yeast gro inh 69
Cc1nn(-c2ccc([N+](=O)[O-])cc2)c2c1C(c1ccc(OC(F)F)cc1)N1C(=N2)C(=O)Nc2ccccc21 (stereo not drawn)	L major viab 68.0
N#C/C(=C\c1c(N2CCCCC2)nc2ccccn2c1=O)C(=O)NC1CCS(=O)(=O)C1 (stereo not drawn)	L major viab 56
Cc1cc(C)nc(SCc2ccc(C(=O)N/N=C/c3ccco3)cc2)n1	none
c1ccc2c(c1)nc1n2CCN1	none
COc1ccc(CNc2nc(NCc3ccc(OC)cc3)n(C(=O)c3ccccc3[N+](=O)[O-])n2)cc1	none
CC(=O)Oc1ccc(-c2csc(Nc3ccc(S(N)(=O)=O)cc3)n2)cc1	L major viab 54.6
CC(=O)c1ccc(NC(=S)N2CCCCCC2)cc1	none
CC(NC(=O)C12CC3CC(CC(C3)C1)C2)C(=O)N/N=C/C1=C(N2CCOCC2)C(=C\c2ccccc2)/CC1 (stereo not drawn)	L major viab 100
CN(CC(=O)NCc1ccccc1)S(=O)(=O)c1cnc[nH]1	none
Cc1onc(-c2ccccc2Cl)c1C(=O)Nc1nnc(-c2ccc(Cl)cc2Cl)s1	WT yeast gro inh 63
CCn1c(C)nc2cc(C(=O)N/N=C/c3cccc(OC)c3O)ccc21	L major viab 93.9
Cc1ccc(NC(=O)c2ccc(NCCCN3CCOCC3)c([N+](=O)[O-])c2)cc1Cl	L major viab 99
Cc1ccc(NC(=S)N(Cc2ccco2)C2CCN(C(C)C)CC2)cc1	none
COc1ccc(C(NC(=O)C(C)C)c2c(O)ccc3ccccc23)cc1 (stereo not drawn)	L major viab 96
COc1ccc(C(=O)Nc2nc3ccccc3[nH]2)cc1S(=O)(=O)N1CCCC1	L major viab 59
CCOC(=O)c1c(-c2ccccc2)csc1NC(=O)CCN1CCOCC1	L major viab 98.1
COc1ccc2c(c1)CCc1sc(NC(=O)c3ccco3)nc1-2	none
CCCCCCc1nc2ccccc2c(=O)n1NC(=O)c1c(O)c2cccc3c2n(c1=O)CCC3	WT yeast gro inh 65
O=[N+]([O-])c1ccc(N2CCN(S(=O)(=O)c3ccccc3)CC2)cc1NCc1ccco1	none
COC(OC)c1ccc(C#N)c(=O)[nH]1	none
O=C(Nc1nnc(-c2cccs2)o1)c1cccc(Oc2ccccc2)c1	L major viab 52
C/C(CCc1ccccc1)=N/NC(=O)C(=O)NCc1ccccc1	none
O=C(COC(=O)c1cc(=O)c2ccccc2o1)Nc1ccc2ccccc2c1	none
Cc1ccsc1/C=C/C1=Cc2c(sc(NC(=O)CSc3n[nH]c(N)n3)c2C#N)C(C)(C)C1	L major viab 100.2
O=S(=O)(Nc1cc(Sc2cccc3cccnc23)c(O)c2ccccc12)c1ccccc1	L major viab 100.3
O=C(NCC1CCCO1)/C(=C/c1cn(-c2ccccc2)nc1-c1cccnc1)NC(=O)c1ccccc1 (stereo not drawn)	none
COc1ccc(CCNC(=O)CCNC(=O)c2ccc(Br)cc2)cc1OC	none
Nc1nc2c(c(=O)[nH]1)C(c1cccc3ccccc13)C1=C(N2)c2ccccc2C1=O (stereo not drawn)	none
COc1ccc(NS(=O)(=O)c2ccc(NC(C)=O)cc2)c(OC)c1	none
O=C(NCCOc1ccccc1F)c1ccccc1SCc1ccc(F)cc1	L major viab 54
CCc1cccc(CC)c1NC(=O)C1SC(=Nc2ccccc2C)C(c2nc3ccccc3s2)=C1N (stereo not drawn)	RAM inhibit 8.8
Cc1cc(N2CCN(C)CC2)nc2ccc(NC(=S)NC3CC3)cc12	none
O=C(O)CC(NC(=O)C12CC3CC(CC(C3)C1)C2)c1ccc(OC2CCCC2)cc1 (stereo not drawn)	none
CCc1cc[n+](C2=C([O-])c3ccccc3C(=O)/C2=N\S(=O)(=O)c2cccs2)cc1	L major viab 99
CC(C)[C@H](NC(=O)c1ccc(Cl)c([N+](=O)[O-])c1)C(=O)NCc1ccc(F)cc1	none
O=C(/C=C/c1ccoc1)c1ccccc1O	L major viab 76
COc1ccccc1C(=O)OCC(=O)Nc1ccc(Cl)cn1	none
Cc1cc2c(cc1C)CSC(c1c(O)ccc3ccccc13)SC2	WT yeast gro inh 96.7
CCCCC(=O)C1CCN(Cc2ccccc2)CC1	L major viab 67
Cc1ccc(N2CC(C(=O)Nc3ccc(S(=O)(=O)Nc4nccc(C)n4)cc3)CC2=O)cc1 (stereo not drawn)	none
Cc1cccc(NC(=O)C2c3ccccc3Oc3ccccc32)n1	none
CCN(CC)S(=O)(=O)c1cc(C(=O)OCC(=O)Nc2c(F)cccc2F)ccc1F	none
Cn1c(CCCOc2ccc(Cl)cc2Cl)nnc1SCC(=O)Nc1ccc(F)c(Cl)c1	RAM inhibit 9.0

High-throughput results from PubChem.
